Measurements published in publication PMC6422158 (Clinical cancer research : an official journal of the …, 2018).

Key:
[1] = tested on: Gli1 mRNA; assay: Gli1 mRNA expression in skin biopsies; assay type: in vivo, human; settings: overall, all doses 50-600 mg QD; interquartile range 80.9%−95.7%
Outline: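 Normal skin biopsies taken predose, cycle 1 day 15 and cycle 2 day 1 from patients on oral QD dosing (28-day cycles). Post-dose samples were taken 2 h after dosing in escalation, and 24 h after the cycle 2 day 1 dose in confirmation/expansion. GLI1 was measured by RT-PCR, normalised to RPLP0, and % inhibition was derived by 2−ΔΔCT and summarised by dose level.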

[2] = Plasma pharmacokinetics of LY2940680 and LSN3185556 in patients; assay type: in vivo, human
Outline: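 Oral dosing was once daily in the morning, 50–600 mg, on 28-day cycles. About 4 mL blood was drawn into EDTA tubes over a 24-h sampling schedule. Parent and metabolite in plasma were quantified by validated LC/MS. Noncompartmental analysis gave Cmax, tmax, AUC0–24, t1/2, Vd/F and CL/F. Accumulation ratio was from AUC0–24, days 1 vs 15, reported as geometric means with %CV.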

[3] = tested on: locally advanced/metastatic basal cell carcinoma; assay: Tumor response per RECIST 1.1, BCC patients; assay type: in vivo, human
Outline: (§1)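 Response was assessed by RECIST 1.1 plus investigator assessment. Best response required two CR determinations (or two PR-or-better) before progression. Confirmation used the same radiologic method repeated at least 4 weeks after the initial response. ORR was CR+PR among all patients dosed at least once. Clinical benefit was CR+PR+SD among dosed patients with a measurable lesion.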

[4] = in vitro; assay type: in vitro ADME; settings: human, plasma
[5] = tested on: human Smo (hSmo) receptor; settings: cited from earlier work
[6] = tested on: advanced cancer; assay: Tumor response per RECIST 1.1, all patients on therapy; assay type: in vivo, human; settings: 84 patients on therapy
Outline: as §1

[7] = tested on: patients with advanced cancer; assay: Phase I safety and tolerability; assay type: in vivo
[8] = biological target: human serum albumin (Homo sapiens, UniProt P02768); assay: In vitro binding to human serum albumin; assay type: in vitro ADME
[9] = biological target: CYP3A4 (Homo sapiens, UniProt P08684); assay: In vitro metabolism by CYP3A4; assay type: in vitro ADME; settings: in vitro data
[10] = cited from earlier work
[11] = at doses above 400 mg; first human dose trial; ref 19−22; cited from earlier work
[12] = tested on: advanced BCC; settings: human, in vivo; cited from earlier work
[13] = BCC, prior Hh therapy including vismodegib and sonidegib

Chain of human serum albumin (P02768 25-609): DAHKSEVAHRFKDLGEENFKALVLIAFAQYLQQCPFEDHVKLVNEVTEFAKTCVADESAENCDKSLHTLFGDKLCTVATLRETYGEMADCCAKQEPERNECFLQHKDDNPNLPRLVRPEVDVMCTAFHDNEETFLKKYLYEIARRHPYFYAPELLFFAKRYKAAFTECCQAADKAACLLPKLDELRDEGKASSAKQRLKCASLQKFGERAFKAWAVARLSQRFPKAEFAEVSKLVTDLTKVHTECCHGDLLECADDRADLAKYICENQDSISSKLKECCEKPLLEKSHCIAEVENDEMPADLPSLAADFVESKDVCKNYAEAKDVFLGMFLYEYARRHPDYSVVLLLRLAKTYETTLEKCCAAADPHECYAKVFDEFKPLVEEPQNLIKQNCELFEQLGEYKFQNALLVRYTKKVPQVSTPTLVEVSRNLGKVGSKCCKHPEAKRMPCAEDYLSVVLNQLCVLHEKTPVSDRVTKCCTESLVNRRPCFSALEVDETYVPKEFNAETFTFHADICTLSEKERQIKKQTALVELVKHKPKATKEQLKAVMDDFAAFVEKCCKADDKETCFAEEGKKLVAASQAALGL
Chain of CYP3A4 (P08684 whole entry): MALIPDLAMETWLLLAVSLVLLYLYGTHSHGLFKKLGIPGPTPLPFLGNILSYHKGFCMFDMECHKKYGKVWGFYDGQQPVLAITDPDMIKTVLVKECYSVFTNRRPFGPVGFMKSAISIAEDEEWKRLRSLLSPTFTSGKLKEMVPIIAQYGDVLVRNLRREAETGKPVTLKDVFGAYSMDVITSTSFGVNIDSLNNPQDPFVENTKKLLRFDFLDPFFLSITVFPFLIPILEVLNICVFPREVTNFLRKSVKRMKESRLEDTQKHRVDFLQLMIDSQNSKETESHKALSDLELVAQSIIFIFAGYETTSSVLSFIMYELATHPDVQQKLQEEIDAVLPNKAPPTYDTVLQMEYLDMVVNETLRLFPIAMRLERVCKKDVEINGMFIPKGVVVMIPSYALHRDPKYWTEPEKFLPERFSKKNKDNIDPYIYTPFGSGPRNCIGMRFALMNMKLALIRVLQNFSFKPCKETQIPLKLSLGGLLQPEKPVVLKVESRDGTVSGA

## CN(C(=O)c1ccc(F)cc1C(F)(F)F)C1CCN(c2nnc(-c3ccnn3C)c3ccccc23)CC1 [LY2940680, taladegib]
[1]
  Gli1 inhibition in normal skin (median): 92.3%
[2]; LY2940680, between days 1 and 15, QD, range 0.7−4.8, 39% CV
  Accumulation ratio based on AUC0–24: approximately 2
[2]; QD dosing
  Steady state attained: cycle 2, day 1
[2]; after multiple doses
  Dose proportionality of Cmax and AUC0–24: did not suggest any large deviation from dose proportionality
[2]; after single- and multiple-dose oral administrations
  Time to reach Cmax: approximately 3 hours
[2]; human, in vivo
  PK variability on exposure: approximately 70%
[2]; human, plasma, po
  Vd/F: 235 L
[2]; oral, 70% CV
  CL/F (geometric mean): 8.2 L/h
[3]; 16 BCC patients requiring dose reductions
  Best overall response of CR or PR: 9 (56.3%) patients (%)
[3]; 47 BCC patients
  Best overall response of CR or PR: 22 (46.8%) patients (%)
  Best response of progressive disease: 1 patient
[3]; 47 BCC patients (twenty-one patients)
  Best response of SD: 44.7%
[3]; 47 BCC patients, based on nontarget lesions
  Best response of non-CR nonprogressive disease: 1 patient
[3]; BCC
  Responses in Hh treatment-naïve patients: 68.8%
  Responses in Hh treatment-naïve patients (responders/patients): 11/16
[3]; BCC expansion phase (n = 40), 400 mg QD, 95% CI 7.62−17.54
  Estimated median PFS: 12.0 months
[3]; BCC patients (n = 47), 95% CI 32.1%−61.9%
  Estimated response rate: 46.8%
[3]; BCC patients, 95% CI 82.5%−98.7%
  Disease control rate: 93.6%
[3]; [13]
  Responses in patients previously treated with Hh therapy: 35.5%
  Responses in patients previously treated with Hh therapy (responders/patients): 11/31
[3]; Hh-inhibitor treatment–naïve locally advanced BCC, 50 mg QD, PR
  Duration of sustained response, single patient: 8.3 months
[3]; number of the 16 BCC patients requiring dose reductions
  Confirmed CR: 3
[3]; number of the 47 BCC patients
  Confirmed CR: 5
  Confirmed PR: 16
  Unconfirmed PR: 1
[4]
  fraction unbound: 0.056
[5]
  Binding to hSmo receptor: competitively inhibits binding of an hSmo agonist
[6]
  Best response of SD: 26 (30.9%) patients (%)
  Best response of progressive disease: 24 (28.6%) patients (%)
  Confirmed CR: 5 (5.9%) patients (%)
  Confirmed PR: 16 (19.0%) patients (%)
  Patients with a response: 22 (26.2%) patients (%)
  Unconfirmed PR: 1 (1.2%) patients (%)
[7]; human, in vivo
  AE resulting in dose reductions: decreased appetite: 3
  AE resulting in dose reductions: dysgeusia: 3
  AE resulting in dose reductions: fatigue: 8
  AE resulting in dose reductions: muscle spasms: 8
  AE resulting in dose reductions: nausea: 3
  AE resulting in dose reductions: weight decreased: 3
  Patients who discontinued treatment because of AE: 10
  Patients with SAEs: 22 patients
  Patients with at least 1 dose reduction: 16 patients
[7]; human, in vivo, 1 cycle
  Patients with DLTs: 4 patients
[7]; human, in vivo, 22 day
  DLT observed: grade 3 hyponatremia
[7]; oral QD, 3+3 dose escalation 50 to 600 mg
  Maximum tolerable dose (MTD): 400 mg
[8]; 1 to 10 μmol/L
  Concentration dependence of binding to human serum albumin: no apparent concentration-dependent binding
[8]; tested with human serum albumin and human α−1-acid glycoprotein
  Predominant plasma-binding protein: Human serum albumin
[9]
  Fraction metabolized by CYP3A4: 100%

## Cc1c(C(=O)Nc2ccc(N3C[C@@H](C)O[C@@H](C)C3)nc2)cccc1-c1ccc(OC(F)(F)F)cc1 [sonidegib]
[10]
  Bound to plasma protein: over 99%
[11]
  PK linearity: nonlinear PK
[12]
  Efficacy in advanced BCC patients previously treated with vismodegib: not efficacious
